In ChEMBL document CHEMBL1158040, “Biological activities and 3D QSAR studies of a series of Delisea pulchra (cf. fimbriata) derived natural products” (J Nat Prod, 2006):
Converted amounts (≈) assume the structure as drawn. The source made the active and inactive calls. The calls are words filed in the database; no cut-off is given here.

Key:
[1] = Cytotoxicity against human BCA1 cells; assay type: functional; conditions: read-out: ED50 (the source's name)
HT-1080 = assay: Cytotoxicity against human HT1080 cells; assay type: functional; conditions: read-out: ED50 (the source's name)
Lu1 = assay: Cytotoxicity against human Lu1 cells; assay type: functional; conditions: read-out: ED50 (the source's name)
[2] = Cytotoxicity against human MEL-2 cells; assay type: functional; conditions: MEL2, read-out: ED50 (the source's name)
[3] = Cytotoxicity against human Col1 cells; assay type: functional; conditions: read-out: ED50 (the source's name)
KB [4] = assay: Cytotoxicity against human KB cells; assay type: functional; conditions: read-out: ED50 (the source's name)
KB [5] = assay: Cytotoxicity against vinblastine-sensitive human KB cells; assay type: functional; conditions: read-out: ED50 (the source's name)
KB [6] = assay: Cytotoxicity against vinblastine-resistant human KB cells; assay type: functional; conditions: read-out: ED50 (the source's name)
Outline: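 The vinblastine-resistant KB-V1 line was tested both with and without added vinblastine in the cultured tumour-cell cytotoxicity panel. Results are reported as ED50.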

P388 = assay: Cytotoxicity against mouse P388 cells; assay type: functional; conditions: read-out: ED50 (the source's name)
A-431 = assay: Cytotoxicity against human A431 cells; assay type: functional; conditions: read-out: ED50 (the source's name)
LNCaP = assay: Cytotoxicity against human LNCAP cells; assay type: functional; conditions: read-out: ED50 (the source's name)
ZR-75-1 = assay: Cytotoxicity against human ZR-75-1 cells; assay type: functional; conditions: read-out: ED50 (the source's name)
[7] = Cytotoxicity against human U373 cells; assay type: functional, U-373MG ATCC; conditions: U373 MG, read-out: ED50 (the source's name)
Escherichia coli [8] = assay: Antimicrobial activity against Escherichia coli at 10 ug; assay type: functional, organism-based
Outline: (§1)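 Direct bioautography: each compound is spotted onto TLC plates and the solvent evaporated. The test organism is then grown directly on the plate. Growth inhibition is scored at the spot as active (+) or very active (++). Where a number is given, it is the radius in mm of the inhibition zone around the spot.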

Escherichia coli [9] = assay: Antimicrobial activity against Escherichia coli at 5 ug; assay type: functional, organism-based; outline: as §1
Escherichia coli [10] = assay: Antimicrobial activity against Escherichia coli at 1 ug; assay type: functional, organism-based; outline: as §1
Escherichia coli [11] = assay: Antimicrobial activity against Escherichia coli at 0.1 ug; assay type: functional, organism-based; outline: as §1
Micrococcus luteus [12] = assay: Antimicrobial activity against Micrococcus luteus at 10 ug; assay type: functional, organism-based; outline: as §1
Micrococcus luteus [13] = assay: Antimicrobial activity against Micrococcus luteus at 5 ug; assay type: functional, organism-based; outline: as §1
Micrococcus luteus [14] = assay: Antimicrobial activity against Micrococcus luteus at 1 ug; assay type: functional, organism-based; outline: as §1
Bacillus subtilis [15] = assay: Antimicrobial activity against Bacillus subtilis at 10 ug; assay type: functional, organism-based; outline: as §1
Bacillus subtilis [16] = assay: Antimicrobial activity against Bacillus subtilis at 5 ug; assay type: functional, organism-based; outline: as §1
Bacillus subtilis [17] = assay: Antimicrobial activity against Bacillus subtilis at 1 ug; assay type: functional, organism-based; outline: as §1
Penicillium oxalicum [18] = assay: Antimicrobial activity against Penicillium oxalicum at 10 ug; assay type: functional; conditions: read-out: IZ; outline: as §1
Penicillium oxalicum [19] = assay: Antimicrobial activity against Penicillium oxalicum at 5 ug; assay type: functional; conditions: read-out: IZ; outline: as §1
Penicillium oxalicum [20] = assay: Antimicrobial activity against Penicillium oxalicum at 1 ug; assay type: functional; conditions: for zone of inhibition at 1 µg/disc: read-out: IZ; outline: as §1
Plasmodium falciparum [21] = assay: Antimalarial activity against chloroquine-sensitive Plasmodium falciparum D6 at 10 ug/ml; assay type: functional
[22] = Inhibition of PKC
Penicillium oxalicum [23] = assay: Antimicrobial activity against Penicillium oxalicum at 0.1 ug; assay type: functional; outline: as §1
[24] = Inhibition of TK assessed as residual activity at 200 ug/ml
Outline: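 The enzyme was tyrosine kinase p56lck, with test compounds at 200 μg/mL. The read-out is the remaining enzyme activity.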

Monocyte [25] = assay: Inhibition of LPS-stimulated IL1 production in human monocytes; assay type: functional, cell-based
Penicillium oxalicum [26] = assay: Antimicrobial activity against Penicillium oxalicum at 0.01 ug; assay type: functional; outline: as §1
Monocyte [27] = assay: Inhibition of IL1 biosynthesis in human monocytes; assay type: functional, cell-based
Micrococcus luteus [28] = assay: Antimicrobial activity against Micrococcus luteus at 0.1 ug; assay type: functional, organism-based; outline: as §1
Bacillus subtilis [29] = assay: Antimicrobial activity against Bacillus subtilis at 0.1 ug; assay type: functional, organism-based; outline: as §1
Plasmodium falciparum [30] = assay: Antimalarial activity against chloroquine-sensitive Plasmodium falciparum D6; assay type: functional, organism-based
Outline: (§2)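 In vitro growth inhibition of Plasmodium falciparum clones D6 (chloroquine-sensitive) and W2 (chloroquine-resistant); IC50 reported in μg/mL.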

Plasmodium falciparum [31] = assay: Antimalarial activity against chloroquine-resistant Plasmodium falciparum W2; assay type: functional, organism-based; outline: as §2
[32] = Selectivity index, ratio of IC50 for human KB cells to IC50 for Plasmodium falciparum D6; assay type: toxicity, cell-based; conditions: KB cells versus Plasmodium falciparum D6, read-out: Ratio IC50
Outline: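 Plasmodium falciparum clones were assayed in vitro: D6 (chloroquine-sensitive) and W2 (chloroquine-resistant). IC50 is in μg/mL. The selectivity index is the ratio of the antimalarial to the cytotoxic activity.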

[33] = target: Human immunodeficiency virus type 1 reverse transcriptase (Human immunodeficiency virus 1, UniProt Q72547); assay: Inhibition of HIV1 RT at 200 uM
Outline: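 HIV-1 reverse transcriptase inhibition was measured in an ELISA-based system.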

Structure (SMILES)	EC50 (Lu1)	EC50 (KB [4])	EC50 (KB [5])	EC50 (KB [6])	EC50 (LNCaP)	EC50 (ZR-75-1)	Activity (Escherichia coli [8])	Activity (Escherichia coli [9])	Activity (Escherichia coli [10])	Activity (Escherichia coli [11])	Activity (Micrococcus luteus [12])	Activity (Micrococcus luteus [13])	Activity (Micrococcus luteus [14])	Activity (Bacillus subtilis [15])	Activity (Bacillus subtilis [16])	Activity (Bacillus subtilis [17])	zone of inhibition at 10 µg/disc (Penicillium oxalicum [18])	zone of inhibition at 5 µg/disc (Penicillium oxalicum [19])	IC50 [22]	zone of inhibition at 1 µg/disc (Penicillium oxalicum [20])	further results
CCCCCCC(=O)C(Br)=C(Br)Br	> 20 µg/mL	> 20 µg/mL	> 20 µg/mL	> 20 µg/mL	> 20 µg/mL	> 20 µg/mL	inactive	inactive	inactive	inactive	Active	Active	inactive	inactive	inactive	inactive	10 mm	5 mm	≥ 200 µM		EC50 [1]: > 20 µg/mL; EC50 (HT-1080): > 20 µg/mL; EC50 [2]: > 20 µg/mL; EC50 [3]: > 20 µg/mL; EC50 (P388): > 5 µg/mL; EC50 (A-431): > 20 µg/mL; EC50 [7]: > 20 µg/mL; Activity (Penicillium oxalicum [20]): inactive; Activity (Plasmodium falciparum [21]): >50%
CCC(CCC(=O)C(Br)=C(Br)Br)OC(C)=O (centres undefined)							Active	Active	inactive	inactive	inactive	inactive	inactive	Active	Active	inactive	8 mm	9 mm	≥ 200 µM	6 mm	Activity (Penicillium oxalicum [23]): inactive; Activity [24]: 31.7%; IC50 (Monocyte [25]): 2 µM; Activity (Penicillium oxalicum [26]): inactive; IC50 (Monocyte [27]): 2 µM
CCC[C@@H](O)C1=C(Br)/C(=C/Cl)OC1=O	1 µg/mL (≈ 3.55 µM)	0.4 µg/mL (≈ 1.42 µM)	1.2 µg/mL (≈ 4.26 µM)	1.4 µg/mL (≈ 4.97 µM)	3 µg/mL (≈ 10.7 µM)	0.4 µg/mL (≈ 1.42 µM)	Active	Active	Active	Active	Active	Active	Active	Active	Active	Active	22 mm	18 mm		14 mm	Activity (Micrococcus luteus [28]): inactive; Activity (Bacillus subtilis [29]): inactive; zone of inhibition at 0.1 µg/disc (Penicillium oxalicum [23]; read-out: IZ): 6 mm; IC50 (Plasmodium falciparum [30]): 5.9 µg/mL (≈ 21 µM); IC50 (Plasmodium falciparum [31]): > 10 µg/mL; selectivity ratio [32]: < 1; IC50 [33]: 700 µM; Activity [24]: 1.9%
